The test system of test [1] is Mus musculus. The test is described as follows: Potentiation of […]-induced serotonin syndrome like behavior in po dosed mouse. In kind it is functional. The following applies: read-out: MED. In a few lines:
(§1)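 Mice, oral dosing. For serotonin potentiation, 5-hydroxytryptophan (5-HTP, serotonin precursor) is given to induce serotonin syndrome-like head twitch/stereotypy counts. Response is expressed as % potentiation relative to control group (0%). Minimal effective dose is the lowest dose reaching p <0.05. Doses are in mg/kg.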

The test system of test [2] is Mus musculus. The test is described as follows: Antidepressant activity in mouse assessed as change in locomotion at 30 mg/kg, po. In kind it is functional.
The test system of test [3] is Mus musculus. The test is described as follows: Antidepressant activity in po dosed mouse assessed as reduction of mobility time by tail suspension test. It is filed as functional. Conditions: read-out: MED. A digest of the protocol: (§2)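 Mouse tail suspension test with oral dose–response. Read-out is immobility time, reported as % reduction of immobility. Minimal effective dose is the lowest dose giving p <0.05. Doses are in mg/kg.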

Test [4] has as its system Mus musculus. The test is described as follows: Antidepressant activity in mouse assessed as change in locomotion at 90 mg/kg, po. In kind it is functional.
The subject of test [5] is Mus musculus. The test is described as follows: Antidepressant activity in mouse assessed as reduction of mobility time by forced swimming test at 10 mg/kg, po. On the set-up: scale not given: the % may be the effect or the level left. In kind it is functional. In a few lines: (§3)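 Mouse forced swimming test with oral dosing. Read-out is immobility time, expressed as % reduction of immobility. Minimal effective dose is the lowest dose with p <0.05. ED50 is given with 95% confidence limits. Doses are in mg/kg.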

The test system of test [6] is Mus musculus. The test is described as follows: Analgesic activity in mouse assessed as reduction of acetic acid-induced writhing at 30 mg/kg. Background: In writhing tests, fewer writhes than in controls are read as antinociception.
Test [7] has as its system Mus musculus. The test is described as follows: Antidepressant activity in mouse assessed as reduction of mobility time at 5 mg/kg, po by tail suspension test. It is filed as functional. On the set-up: scale not given: the % may be the effect or the level left. In a few lines:
as §2

The test system of test [8] is Mus musculus. The test is described as follows: Potentiation of […]-induced serotonin syndrome like behavior in mouse at 30 mg/kg, po. In kind it is functional. A digest of the protocol:
as §1

The subject of test [9] is Mus musculus. The test is described as follows: Antidepressant activity in po dosed mouse assessed as reduction of mobility time by forced swimming test. In kind it is functional. The following applies: for minimal effective dose: read-out: MED. A digest of the protocol: as §3
Test [10] has as its system Mus musculus. The test is described as follows: Anxiolytic activity in mouse assessed as inhibition of marble buried at 30 mg/kg, ip by marble burying test. In kind it is functional. The following applies: route intraperitoneal.
For test [11], the system named is Mus musculus. The test is described as follows: Antidepressant activity in mouse assessed as change in locomotion at 60 mg/kg, po. It is filed as functional.
Test [12] relates to Mus musculus. The test is described as follows: Anxiolytic activity in mouse assessed as inhibition of marble buried at 10 mg/kg, ip by marble burying test. Conditions: route intraperitoneal. In kind it is functional.
Test [13] concerns Mus musculus. The test is described as follows: Potentiation of […]-induced serotonin syndrome like behavior in mouse at 10 mg/kg, po. It is filed as functional. In a few lines:
as §1

Test [14] has as its system Mus musculus. The test is described as follows: Antidepressant activity in mouse assessed as reduction of mobility time at 7 mg/kg, po by tail suspension test. In kind it is functional. On the set-up: scale not given: the % may be the effect or the level left. A digest of the protocol:
as §2

Test [15] has as its system Mus musculus. The test is described as follows: Antidepressant activity in mouse assessed as reduction of mobility time by forced swimming test at 30 mg/kg, ip. Also on record: scale not given: the % may be the effect or the level left. The following applies: route intraperitoneal.

SMILES strings stand for the structures.

By inhibition in vivo is commonly meant the share of the control response that was lost under treatment. By ED50 is commonly meant the midpoint of the dose-response relation.

Turning to `Clc1ccc([C@]23CNC[C@H]2C3)cc1Cl` [AMITIFADINE], the minimal effective dose in the test with Mus musculus [1] was found to be 30 mg/kg; in the test on Mus musculus [3] it was 5 mg/kg; in the test on Mus musculus [9], 50 mg/kg. For the same compound, the Activity is 150% in the test on Mus musculus [2]; 148% in the test with Mus musculus [4]; 18% in the test on Mus musculus [5]; 33.2% with Mus musculus [7]; 54% with Mus musculus [8]; 131% with Mus musculus [11]. In addition, the inhibition in vivo at 30 mg/kg with Mus musculus [6] was determined as 93.7%; in the test on Mus musculus [10], 99.1%. In addition, the ED50 with Mus musculus [9] is 30.1 mg/kg.

On to `CNCCC(Oc1ccc(C(F)(F)F)cc1)c1ccccc1` (stereo unspecified) [FLUOXETINE], for which the minimal effective dose in the test with Mus musculus [1] was determined as 3 mg/kg; in the test on Mus musculus [9], 50 mg/kg. In addition, the inhibition in vivo at 10 mg/kg with Mus musculus [12] came to 60.3%.

With `COc1ccc(C(CN(C)C)C2(O)CCCCC2)cc1` (stereo unspecified) [VENLAFAXINE], the minimal effective dose in the test on Mus musculus [1] is 10 mg/kg; with Mus musculus [3], 7 mg/kg; in the test on Mus musculus [9] it was 30 mg/kg. The Activity in the test on Mus musculus [2] was 119%; in the test on Mus musculus [13], 129%; in the test with Mus musculus [14], 56.3%; with Mus musculus [15] it was 35.2%; in the test with Mus musculus [11] it was 139%. For the same compound, the inhibition in vivo at 30 mg/kg was found to be 70.2% with Mus musculus [6] and 82.3% with Mus musculus [10]. The ED50 with Mus musculus [9] was 38.4 mg/kg.

The values above are taken from ChEMBL document CHEMBL1221386, “Synthesis and pharmacological evaluation of 3-aryl-3-azolylpropan-1-amines as selective triple serotonin/norepinephrine/dopamine reuptake inhibitors” (Bioorg Med Chem Lett, 2010).
